According to ChEMBL document CHEMBL5715941, “AZD1152, a selective inhibitor of Aurora B kinase, inhibits human tumor xenograft growth by inducing apoptosis” (Clin Cancer Res, 2007):

Tests used:
HL-60 [1] = assay: Antitumor activity against human HL-60 cells xenografted in immunodeficient athymic mouse assessed as inhibition of tumor growth at 45 mg/kg, iv administered twice daily for 5 days relative to control; assay type: functional; conditions: HL-60, 120 h, time 5 day
[2] = Toxicity in athymic nude rat xenografted with human SW620 cells assessed as maximal body weight loss at 25 mg/kg/day, iv for 24 h following 4 days; assay type: organism-based, SW-620; conditions: in vivo, 96 h, time 4 day
In short: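 Male nude rats bearing SW620 xenografts received vehicle or AZD1152 at 25 mg/kg/d i.v. once daily for 4 consecutive days. Body weight was tracked, with maximal loss taken relative to vehicle-treated animals.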

HL-60 [3] = assay: Antitumor activity against human HL-60 cells xenografted in immunodeficient athymic mouse assessed as inhibition of tumor growth at 75 mg/kg, ip administered twice daily for 13 days relative to control; assay type: functional, organism-based; conditions: time 13.0 day

**Q.** For `CCc1cccc(CC)c1NC(=O)N1Cc2[nH]nc(NC(=O)c3ccc(N4CCN(C)CC4)cc3)c2C1` [PHA-680632], which inhibition in vivo at 45 mg/kg (HL-60 [1]) is on record?
**A.** 85%

**Q.** Which Activity [2] does the source give for `CCN(CCCOc1ccc2c(Nc3cc(CC(=O)Nc4cccc(F)c4)n[nH]3)ncnc2c1)CCOP(=O)(O)O` [BARASERTIB] here?
**A.** 5%

**Q.** With `Cc1cc(Nc2cc(N3CCN(C)CC3)nc(Sc3ccc(NC(=O)C4CC4)cc3)n2)n[nH]1` as the compound, how does the inhibition (HL-60 [3]) read?
**A.** 98%
